These results are taken from ChEMBL document CHEMBL3739398, “Inhibition of Invasion in Pancreatic Cancer Cells by Conjugate of EPA with β(3,3)-Pip-OH via PI3K/Akt/NF-kB Pathway” (ACS Med Chem Lett, 2015).

Activity calls are given as the source filed them. The calls are words filed in the database; no cut-off is given here. Where only a bound is given, the exact number is not on record here.

A short description of data set [1]: Cytotoxicity against human PANC1 cells by MTT assay. The following applies: PANC-1. Format: functional, cell-based. On the technique in general: Tetrazolium assays rely on reduction of a dye to a coloured formazan, in cell work by metabolically active cells.
The nature of data set [2]: Cytotoxicity against human PC3 cells by MTT assay. Format: functional, cell-based. The following applies: PC-3.
Data set [3] can be described thus: Cytotoxicity against human HCT116 cells by MTT assay. The data set is classed as functional, cell-based. The conditions noted are these: HCT-116.
Data set [4] deals with PANC-1. The experiment in a line: Inhibition of cell migration in human PANC1 cells at 2 and 4 microM after 48 hrs by wound healing assay. The data set is classed as functional, cell-based. Put shortly:
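Scratch wound made in PANC-1 monolayer; cells treated with compound at 2.0 and 4.0 μM, DMSO vehicle control; wound area photographed at 20× magnification at 0 h and after incubation; statistics from three independent experiments.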

Data set [5] relates to PANC-1. The data set is described as follows: Inhibition of colony formation in human PANC1 cells at 2 and 4 uM for 5 days by crystal violet staining based microscopic analysis. The data set is classed as functional, cell-based. In outline: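 PANC-1 seeded at 1 × 10^3 cells/well, treated with compound alongside DMSO for 5 days; crystal violet-stained colonies counted in random fields and imaged under inverted microscope (20×); three independent experiments.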

The subject of data set [6] is PANC-1. The data set is described as follows: Inhibition of cell invasion in human PANC1 cells at 2 and 4 uM for 24 hrs by matrigel invasion assay. The data set is classed as functional, cell-based. Put shortly:
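Boyden chamber matrigel invasion: PANC-1 treated 24 h with compound (2.0 and 4.0 μM); invaded cells counted in five random fields per group under inverted microscope (20×); three independent experiments, p < 0.05.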

The test system of data set [7] is PANC-1. The experiment in a line: Inhibition of cell invasion in human PANC1 cells by 3D invasion assay in presence of neutralized collagen. The data set is classed as functional, cell-based. Put shortly:
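PANC-1 mixed with neutralized collagen, spotted centrally in wells and solidified as a cell-collagen hemisphere; fresh medium with or without compound added; invasion beyond the original collagen boundary scored against DMSO-treated cells.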

For data set [8], the system named is PANC-1. The experiment in a line: Antimetastatic activity in human PANC1 cells at 2 and 4 uM after 24 hrs by fluorescent gelatin degradation assay. The data set is classed as functional, cell-based. In outline:
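PANC-1 grown 24 h on coverslips coated with cross-linked FITC-conjugated gelatin in presence of compound; matrix degradation spots visualized by fluorescence and degraded area highlighted by image analysis.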

The nature of data set [9]: Downregulation of MMP-2 expression in human PANC1 cells at 2 and 4 uM by western blot analysis. The data set is classed as functional, cell-based. The conditions noted are these: PANC-1. In outline: (§1)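 PANC-1 seeded in six-well plates and treated with indicated compound concentrations; whole-cell lysates probed for target proteins by Western blotting.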
(A western blot detects proteins with antibodies after separation by electrophoresis.)

A short description of data set [10]: Downregulation of MMP-9 expression in human PANC1 cells at 2 and 4 uM by western blot analysis. The data set is classed as functional, cell-based. The following applies: PANC-1. Put shortly: as §1
Data set [11] in a line: Upregulation of TIMP1 expression in human PANC1 cells by western blot analysis. Format: functional, cell-based. The following applies: PANC-1. Put shortly: as §1
Data set [12] in a line: Upregulation of E-cadherin expression in human PANC1 cells at 2 and 4 uM by western blot analysis. Format: functional, cell-based. The conditions noted are these: PANC-1. In outline: as §1
Data set [13] has as its system PANC-1. The data set is described as follows: Inhibition of PI3K-mediated Akt phosphorylation at S473 residue in human PANC1 cells by western blot analysis. Format: cell-based. In outline: as §1
Data set [14] can be described thus: Downregulation of PI3K-p85 alpha expression in human PANC1 cells by western blot analysis. Format: functional, cell-based. The following applies: PANC-1. Put shortly: as §1
Data set [15] in a line: Downregulation of PI3K-p110 alpha expression in human PANC1 cells by western blot analysis. Format: functional, cell-based. The following applies: PANC-1. In outline: as §1
Data set [16] in a line: Downregulation of NF-kappaB expression in human PANC1 cells by western blot analysis. The data set is classed as functional, cell-based. The following applies: PANC-1. Put shortly:
as §1

The nature of data set [17]: Downregulation of S6K expression in human PANC1 cells at 2 and 4 uM by western blot analysis. The data set is classed as functional, cell-based. The conditions noted are these: PANC-1. In outline:
as §1

Data set [18] can be described thus: Effect on total mTOR expression in human PANC1 cells at 2 and 4 uM by western blot analysis. The data set is classed as cell-based. The conditions noted are these: panc-1. In outline: as §1
Data set [19] relates to PANC-1. The data set is described as follows: Inhibition of PI3K-mediated mTOR phosphorylation in human PANC1 cells at 2 and 4 uM by western blot analysis. The data set is classed as cell-based. Put shortly:
as §1

In general, IC50 refers to the midpoint of a concentration-inhibition curve. Lower therefore signals higher potency. As to `CCC(/C=C/C(=O)N[C@@H](Cc1ccccc1)C(=O)OC)=C\c1ccc2c(c1)OCO2`, the IC50 in [1] was more than 100 µM; in data set [2], 41.9 µM; in data set [3] it was 48.3 µM.
The corresponding values for `CCC(/C=C/C(=O)NCC1(CC(=O)OC)CCCCC1)=C\c1ccc2c(c1)OCO2` are 10 µM, 45.2 µM and 47.6 µM.
Taken in the same sequence, the figures for `CCC(/C=C/C(=O)O)=C\c1ccc2c(c1)OCO2` were more than 100 µM, more than 100 µM and more than 100 µM.
On to `CCCCC(=O)NC1(CC(=O)NNc2ccccc2)CCN(C(=O)/C=C/C(=C/c2ccc3c(c2)OCO3)CC)CC1`, for which the results for the half-inhibitory concentration (IC50) in data set [1], in data set [2] and in [3] were 4 µM, 15 µM and more than 100 µM, respectively. In addition, the inhibition result (in the data set on PANC-1 [4]; in the data set with PANC-1 [5]; in the data set with PANC-1 [6]; in the data set with PANC-1 [8]; in data set [9]; in data set [10]) was “Active” each time. Moreover, the inhibition result (in data set [17]; with PANC-1 [19]) was “Active” in each case. Besides, the inhibition result (in the data set with PANC-1 [7]; in the data set with PANC-1 [13]; in data set [14]; in data set [15]; in data set [16]) was “Dose-dependent effect” throughout. Moreover, the Activity result in data set [11] was “Dose-dependent effect”; in [18], “Non-toxic”. The outcome in data set [12] was Active.
For `CCC(/C=C/C(=O)NC1(CC(=O)OC)CCCCC1)=C\c1ccc2c(c1)OCO2`, the results for the IC50 in data set [1], in data set [2] and in data set [3] were more than 100 µM, 20 µM and more than 100 µM, respectively.
For the compound `CCC(/C=C/C(=O)N1CCC[C@H]1C(=O)OC)=C\c1ccc2c(c1)OCO2`, the results for the IC50 in data set [1], in [2] and in data set [3] were 42.2 µM, 16 µM and 49.8 µM, respectively.
The corresponding values for `CCC(/C=C/C(=O)N[C@@H](C)C(=O)OC)=C\c1ccc2c(c1)OCO2` are 6.7 µM, 43.5 µM and 47.1 µM.
